In brackets after ≈: the same amount, converted by molar mass.
Key:
[1] = molecular target: T1, Hexokinase-4 (Homo sapiens, UniProt P35557); assay: Activation of human recombinant Glucokinase measured over 5 mins by G6-PD coupled assay in presence of 5 mM glucose
T1 sequence (P35557 whole entry): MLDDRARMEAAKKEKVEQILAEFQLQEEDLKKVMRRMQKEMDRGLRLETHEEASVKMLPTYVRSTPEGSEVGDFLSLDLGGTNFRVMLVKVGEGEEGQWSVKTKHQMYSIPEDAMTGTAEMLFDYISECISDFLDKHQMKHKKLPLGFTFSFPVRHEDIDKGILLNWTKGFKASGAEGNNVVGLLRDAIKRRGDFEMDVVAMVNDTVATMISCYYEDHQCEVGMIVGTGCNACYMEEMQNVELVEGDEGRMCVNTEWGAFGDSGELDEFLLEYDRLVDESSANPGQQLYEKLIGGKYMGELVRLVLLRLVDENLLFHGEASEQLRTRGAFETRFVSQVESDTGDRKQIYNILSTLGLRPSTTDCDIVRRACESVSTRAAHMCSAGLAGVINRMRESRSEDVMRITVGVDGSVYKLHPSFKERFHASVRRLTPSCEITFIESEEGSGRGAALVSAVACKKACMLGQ
Procedure, shortened: (§1)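 Recombinant human GK; glucose held at 5 mM for EC₅₀ determination; run in duplicate (n = 2).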

[2] = Drug metabolism in human liver microsomes assessed as compound turnover at 1 uM after 30 mins; format: ADME; conditions: read-out: Drug metabolism
Procedure, shortened: (§2)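 Test compound at 1 μM initial concentration was incubated with 0.25 mg/mL rat or human liver microsomes for 30 min at 37 °C; percent turnover is the percentage of parent metabolized.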

[3] = Drug metabolism in rat liver microsomes assessed as compound turnover at 1 uM after 30 mins; format: ADME; conditions: read-out: Drug metabolism; procedure, shortened: as §2
[4] = Oral bioavailability in mouse at 5 mg/kg; format: ADME, organism-based; conditions: in vivo
[5] = tested on: Mus musculus; assay: Hypoglycemic activity in fed C57Bl/6 mouse assessed as change in blood glucose level at 10 to 30 mg/kg, po followed by food withdrawal for 4 hrs measured 30 to 240 mins post dose by normoglycemic glucose lowering test; format: ADME, organism-based; parameters: route oral; conditions: in vivo
Procedure, shortened: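 Fed male C57Bl/6 mice dosed orally with vehicle or compound (10 or 30 mg/kg) without glucose challenge, then food removed for 4 h; blood glucose sampled at various time points; two-way ANOVA versus vehicle.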

[6] = Clearance in rat at 0.5 mg/kg, iv; format: ADME, organism-based; parameters: dose 0.5 mg/kg, route intravenous; conditions: in vivo
[7] = Plasma protein binding in human; format: ADME, cell-free; conditions: read-out: PPB (converted)
[8] = AUC in mouse at 5 mg/kg, po; format: ADME, organism-based; parameters: dose 5 mg/kg, route oral; conditions: plasma
[9] = Plasma protein binding in rat; format: ADME, cell-free; conditions: read-out: PPB
[10] = Plasma protein binding in mouse; format: ADME; conditions: read-out: PPB (converted)
[11] = Half life in rat at 0.5 mg/kg, iv; format: ADME, organism-based; parameters: dose 0.5 mg/kg, route intravenous; conditions: in vivo
[12] = AUC in rat at 2 mg/kg, po; format: ADME, organism-based; parameters: dose 2 mg/kg, route oral; conditions: plasma
[13] = molecular target: T1, Hexokinase-4; assay: Activation of human recombinant Glucokinase measured over 5 mins by G6-PD coupled assay in presence of 5 mM glucose and 4% HSA; procedure, shortened: as §1
[14] = Permeability across pig LLC-PK cells; format: ADME, cell-based, Sus scrofa; conditions: LLC-PK1, read-out: permeability
[15] = Volume of distribution at steady state in rat at 0.5 mg/kg, iv; format: ADME, organism-based; parameters: dose 0.5 mg/kg, route intravenous; conditions: in vivo, read-out: Vdss
[16] = Volume of distribution at steady state in dog at 0.5 mg/kg, iv; conditions: in vivo, read-out: Vdss
[17] = Oral bioavailability in rat at 2 mg/kg; format: ADME, organism-based; conditions: in vivo
[18] = tested on: Canis familiaris; assay: AUC in dog at 2 mg/kg, po; conditions: in vivo
[19] = tested on: Canis familiaris; assay: Oral bioavailability in dog at 2 mg/kg; conditions: in vivo
[20] = Half life in dog at 0.5 mg/kg, iv; conditions: in vivo
[21] = tested on: Mus musculus; assay: Antidiabetic activity in fasted ob/ob mouse assessed as reduction in blood glucose AUC at 10 mg/kg, po administered 30 mins prior glucose challenge by oral glucose tolerance test relative to control; format: functional; parameters: scale not given: the % may be the effect or the level left
Procedure, shortened: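 OGTT in fasted ob/ob mice with oral doses of 0.3, 1, 3 and 10 mg/kg; blood glucose AUC compared to vehicle by two-way ANOVA.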

[22] = tested on: Canis familiaris; assay: Clearance in dog at 0.5 mg/kg, iv; conditions: in vivo
[23] = Clearance in rat at 1 mg/kg, iv; format: ADME, organism-based; parameters: dose 1 mg/kg, route intravenous; conditions: in vivo
Procedure, shortened: (§3)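 Rats: IV dose 1 mg/kg, n = 3; PO dose 10 mg/kg, n = 3.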

[24] = Drug metabolism in human primary hepatocytes; format: ADME, cell-based, Hepatocyte; conditions: read-out: Drug metabolism
[25] = Oral bioavailability in rat at 10 mg/kg; format: ADME, organism-based; conditions: in vivo; procedure, shortened: as §3
[26] = AUC in rat at 10 mg/kg, po; format: ADME, organism-based; parameters: dose 10 mg/kg, route oral; conditions: plasma; procedure, shortened: as §3
[27] = Volume of distribution at steady state in rat at 1 mg/kg, iv; format: ADME, organism-based; parameters: dose 1 mg/kg, route intravenous; conditions: in vivo, read-out: Vdss; procedure, shortened: as §3
[28] = Half life in mouse at 1 mg/kg, iv; format: ADME, organism-based; parameters: dose 1 mg/kg, route intravenous; conditions: in vivo
Procedure, shortened: (§4)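 Mice: IV dose 1 mg/kg, n = 3; PO dose 10 mg/kg, n = 3.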

[29] = Solubility of the compound in PBS buffer at 7.4; format: physicochemical; conditions: pH 7.4
[30] = Half life in rat at 1 mg/kg, iv; format: ADME, organism-based; parameters: dose 1 mg/kg, route intravenous; conditions: in vivo; procedure, shortened: as §3
[31] = Oral bioavailability in mouse at 10 mg/kg; format: ADME, organism-based; conditions: in vivo; procedure, shortened: as §4
[32] = tested on: Mus musculus; assay: Antidiabetic activity in C57Bl/6 mouse assessed as reduction in blood glucose AUC at 10 mg/kg, po administered 30 mins prior glucose challenge by oral glucose tolerance test; format: functional; parameters: scale not given: the % may be the effect or the level left
Procedure, shortened: (§5)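 Oral dose–response OGTT in C57Bl/6 mice at 3, 10 and 30 mg/kg; blood glucose area-under-curve assessed; significance versus vehicle by two-way ANOVA.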

[33] = tested on: Mus musculus; assay: Antidiabetic activity in C57Bl/6 mouse assessed as reduction in plasma glucose level at 30 mg/kg, po administered 30 mins prior glucose challenge measured 1.5 to 2 hrs post dose by oral glucose tolerance test; format: functional; procedure, shortened: as §5
[34] = tested on: Mus musculus; assay: Antidiabetic activity in C57Bl/6 mouse assessed as reduction in blood glucose AUC at 3 mg/kg, po administered 30 mins prior glucose challenge by oral glucose tolerance test; format: functional; parameters: scale not given: the % may be the effect or the level left; procedure, shortened: as §5
[35] = Clearance in mouse at 1 mg/kg, iv; format: ADME, organism-based; parameters: dose 1 mg/kg, route intravenous; conditions: in vivo; procedure, shortened: as §4
[36] = Volume of distribution at steady state in mouse at 1 mg/kg, iv; format: ADME, organism-based; parameters: dose 1 mg/kg, route intravenous; conditions: in vivo, read-out: Vdss; procedure, shortened: as §4
[37] = AUC in mouse at 10 mg/kg, po; format: ADME, organism-based; parameters: dose 10 mg/kg, route oral; conditions: plasma; procedure, shortened: as §4

Row | Structure (SMILES) | EC50 [1] [nM] | metabolised at 0.5 h, 1 µM [2] [%] | metabolised at 0.5 h, 1 µM [3] [%] | other results
1 | CCn1nccc1Oc1cc(C[C@@H]2CCO[C@@H](COC)C2)cnc1NC(=O)NC | 350 |  |  | 
2 | CCn1nccc1Oc1cc(C[C@H]2C[C@@H](O)C2)cnc1NC(=O)NC | 530 |  |  | 
3 | CCn1nccc1Oc1cc(CCCC(C)(C)O)cnc1NC(=O)NC | 370 | 10 | 10 | 
4 | CCn1nccc1Oc1cc(CN2CCOCC2)cnc1NC(=O)NC | 7980 |  |  | 
5 | CCn1nccc1Oc1cc(C[C@H]2CC[C@H](O)CC2)cnc1NC(=O)NC | 68 |  |  | 
6 | CCn1nccc1Oc1cc(C[C@H]2C[C@](C)(O)C2)cnc1NC(=O)NC |  |  |  | bioavailability [4]: 44%; Activity [5]: Non-toxic; clearance [6]: 26.7 mL/min/kg; fraction unbound [7]: 0.44; AUC [8]: 6.84 µM·h; fraction unbound [9]: 0.5; fraction unbound [10]: 0.44; half-life [11]: 120 min; AUC [12]: 0.39 µM·h; EC50 [13]: 280 nM; Papp [14]: 32.4 ×10⁻⁶ cm/s; Vd [15]: 0.8 L/kg; Vd [16]: 2.2 L/kg; bioavailability [17]: 9%; AUC [18]: 6.4 µM·h; F [19]: 72%; half-life [20]: 330 min; Activity [21]: 43%; CL [22]: 0.64 L/h/kg
7 | CCc1ncccc1Oc1cc(CC(C)C)cnc1NC(=O)NC | 120 | 56 | 95 | 
8 | CNC(=O)Nc1ncc(CC2CCOCC2)cc1Oc1ccnn1C(C)C | 2760 |  |  | 
9 | CCn1nccc1Oc1cc(C[C@H]2C[C@@](C)(O)C2)cnc1NC(=O)NC | 710 |  |  | 
10 | CCn1nccc1Oc1cc(C[C@H]2CCO[C@H](COC)C2)cnc1NC(=O)NC | 490 |  |  | 
11 | CCn1nccc1Oc1cc(C[C@H]2C[C@H](O)C2)cnc1NC(=O)NC | 500 |  |  | 
12 | CCn1nccc1Oc1cc(C(O)C2CCOCC2)cnc1NC(=O)NC (centres undefined) | 16800 |  |  | 
13 | CCc1ncccc1Oc1cc(CCCOC)cnc1NC(=O)NC | 440 |  |  | 
14 | CCn1nccc1Oc1cc(C[C@H]2CC[C@](C)(O)CC2)cnc1NC(=O)NC | 110 |  |  | 
15 | CCn1nc(COC)cc1Oc1cc(CC2CCOCC2)cnc1NC(=O)NC | 820 |  |  | 
16 | CCn1nccc1Oc1cc(CCCCOC)cnc1NC(=O)NC | 460 | 10 | 31 | 
17 | CCc1ncccc1Oc1cc(CCCC(C)(C)O)cnc1NC(=O)NC | 110 | 31 | 17 | 
18 | CCOCCc1cnc(NC(=O)NC)c(Oc2cccnc2CC)c1 | 590 | 21 | 76 | 
19 | CCc1ncccc1Oc1cc(CC2CCOCC2)cnc1NC(=O)NC | 290 |  |  | 
20 | CCc1ncccc1Oc1cc(CCO)cnc1NC(=O)NC | 1590 | 10 | 10 | 
21 | CCc1ncccc1Oc1cc(CCCCO)cnc1NC(=O)NC | 350 | 20 | 33 | 
22 | CCn1nccc1Oc1cc(CC2CCOCC2)cnc1NC(=O)NC | 350 | 10 | 25 | clearance [23]: 25 mL/min/kg; metabolised [24]: 15%; bioavailability [25]: 19%; AUC [26]: 3.51 µM·h; Vd [27]: 0.8 L/kg; half-life [28]: 43.2 min; solubility [29]: 718 µg/mL (≈ 2000 µM); half-life [30]: 24.6 min; bioavailability [31]: 81%; Activity [32]: 32%; Activity [33]: 77 mg/dL; Activity [34]: 15%; clearance [35]: 28.3 mL/min/kg; Vd [36]: 1.5 L/kg; AUC [37]: 13.3 µM·h
23 | CCc1ncccc1Oc1cc(CCCCOC)cnc1NC(=O)NC | 110 | 23 | 41 | 
24 | CCc1ncccc1Oc1cc(CC2CCCCC2)cnc1NC(=O)NC | 14 | 99 | 95 | 
25 | CCn1nccc1Oc1cc(C[C@H]2CC[C@@H](O)CC2)cnc1NC(=O)NC | 120 |  |  | 
26 | CCn1nccc1Oc1cc(C[C@H]2CC[C@@](C)(O)CC2)cnc1NC(=O)NC | 97 |  |  | 

From ChEMBL document CHEMBL3351938, “C5-Alkyl-2-methylurea-Substituted Pyridines as a New Class of Glucokinase Activators” (ACS Med Chem Lett, 2014)
